Reference: ChEMBL document CHEMBL5042484, “Design of SARS-CoV-2 PLpro Inhibitors for COVID-19 Antiviral Therapy Leveraging Binding Cooperativity” (J Med Chem, 2022)
Active and inactive are the calls of the source. The rule behind the calls is not given here.

Legend:
[1] = Binding affinity to […] sensor chip immobilized His-tagged SARS-CoV-2 PLpro assessed as equilibrium dissociation constant by surface plasmon resonance analysis; parameters: species or system Severe acute respiratory syndrome coronavirus 2
[2] = Inhibition of SARS-CoV-2 PLpro using Z-RLRGG-AMC as substrate preincubated for 10 mins followed by substrate addition measured for 15 mins by fluorescence plate reader assay; parameters: species or system Severe acute respiratory syndrome coronavirus 2
[3] = Drug concentration in C57BL/6J mouse plasma at 50 mg/kg, ip measured from 0.5 to 5 hrs by analytical analysis; format: ADME, organism-based; details: in vivo, time 0.5-5 hrs
[4] = system: A549; experiment: Cytotoxicity against human A549 cells overexpressing ACE2 receptor assessed as cell viability at <10 uM incubated for 48 hrs by Cell Titer-Glo luminescent assay; format: toxicity, cell-based; details: a549, 48 h
[5] = system: A549; experiment: Cytotoxicity against human A549 cells overexpressing ACE2 receptor assessed as cell viability at < 30 uM incubated for 48 hrs by Cell Titer-Glo luminescent assay; format: toxicity, cell-based; details: a549, 48 h
[6] = system: Severe acute respiratory syndrome coronavirus 2; experiment: Inhibition of SARS-CoV-2 PLpro assessed as viral PLpro-mediated deISGylation using ISG-15-AMC as substrate at 30 uM preincubated for 10 mins followed by substrate addition measured for 15 mins by fluorescence plate reader assay
Method in brief: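 Run like the RLRGG-AMC PLpro assay (HEPES pH 7.5 buffer, 10 min preincubation, 15 min fluorescence read), but with 4 nM PLpro and 0.5 µM ISG15-AMC as substrate.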

[7] = system: Severe acute respiratory syndrome coronavirus 2; experiment: Inhibition of SARS-CoV-2 PLpro assessed as viral PLpro-mediated deubiquitination using Ub-AMC as substrate at 30 uM preincubated for 10 mins followed by substrate addition measured for 15 mins by fluorescence plate reader assay
Method in brief: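 Run like the RLRGG-AMC PLpro assay (HEPES pH 7.5 buffer, 10 min preincubation, 15 min fluorescence read), but with 80 nM PLpro and 0.5 µM Ub-AMC as substrate.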

[8] = system: A549; experiment: Cytotoxicity against human A549 cells overexpressing ACE2 receptor assessed as cell viability at 100 uM incubated for 48 hrs by Cell Titer-Glo luminescent assay; format: toxicity, cell-based; details: a549, 48 h
[9] = Inhibition of SARS-CoV-2 PLpro; parameters: species or system Severe acute respiratory syndrome coronavirus 2
[10] = system: A549; experiment: Cytotoxicity against human A549 cells overexpressing ACE2 receptor assessed as cell viability at <50 uM incubated for 48 hrs by Cell Titer-Glo luminescent assay; format: toxicity, cell-based; details: a549, 48 h

CNC(=O)C[C@@H](NC(=O)c1cc(N(C)C2CNC2)ccc1C)c1cccc2ccccc12
Kd [1]: > 1000 µM | IC50 [2]: Not Active

Cc1ccc(NC2CNC2)cc1C(=O)N[C@H](C)c1cccc(-c2ccc(CN3CCCC3)s2)c1
concentration [3]: 12 µM | Activity [4]: Non-Toxic | Activity [5]: Non-Toxic | inhibition [6]: Active | inhibition [7]: Active | Activity [8]: Toxic

Cc1ccc(NC2CNC2)cc1C(=O)N[C@H](C)c1cccc2ccccc12
inhibition [6]: Active | inhibition [7]: Active

COC(=O)/C=C/CNC(=O)CNC(=O)[C@H](CN)NC(=O)[C@H](CCc1nc2ccccc2s1)NC(C)=O
IC50 [9]: 50 µM

COC(=O)/C=C/CNC(=O)CNC(=O)[C@H](CN)NC(=O)[C@H](CCc1ccc(O)cc1)NC(C)=O
IC50 [9]: 50 µM

Cc1ccc(NC2CNC2)cc1C(=O)N[C@H](C)c1cccc(-c2cccs2)c1 (single isomer, unassigned)
inhibition [6]: Active | inhibition [7]: Active

Cc1ccc(NC2CNC2)cc1C(=O)N[C@H](C)c1cccc(-c2ccc(CNC3CCCC3)s2)c1
Kd [1]: 0.235 µM | Activity [5]: Non-Toxic | inhibition [6]: Active | Activity [10]: Non-Toxic | inhibition [7]: Active | Activity [8]: Toxic

Cc1ccc(N)cc1C(=O)N[C@H](C)c1cccc2ccccc12
inhibition [6]: Active | inhibition [7]: Active

Cc1ccc(N)cc1C(=O)N[C@H](CCO)c1cccc2ccccc12
IC50 ([2]; read-out: IC50): 100 µM
